PRMT1 inh = inhibitors of human PRMT1; AID 652257; 370,000 compounds, 1.3% hits; inhibition, % at 2.79 µM; recombinant PRMT1, activity-based probe fluorescence polarization;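 active = inhibition above about 21% made by adding two undisclosed values, limit read from the data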
Target sequence (Q99873 whole entry, looked up): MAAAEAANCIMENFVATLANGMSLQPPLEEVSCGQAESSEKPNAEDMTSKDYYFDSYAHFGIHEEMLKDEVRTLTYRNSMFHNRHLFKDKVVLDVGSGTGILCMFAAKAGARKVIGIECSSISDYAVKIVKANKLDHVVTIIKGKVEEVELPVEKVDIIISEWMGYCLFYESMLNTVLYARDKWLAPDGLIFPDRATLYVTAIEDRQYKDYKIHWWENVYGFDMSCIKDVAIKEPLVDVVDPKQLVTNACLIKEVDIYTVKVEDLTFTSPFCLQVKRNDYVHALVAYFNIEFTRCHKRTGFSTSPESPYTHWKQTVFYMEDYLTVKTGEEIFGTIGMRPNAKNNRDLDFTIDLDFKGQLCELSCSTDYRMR
TDP2 inh = blocks human TDP2 phosphodiesterase activity; recombinant TDP2, T5PNP hydrolysis, p-nitrophenol absorbance 415 nm; inhibition, % at 12.8 µM; 370,000 compounds, 0.34% hits; AID 720702;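 active = inhibition above the mean of all tested compounds plus 3 SD, set per campaign, cut at about 25% in these data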
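Material: recombinant human TDP2; quantity: TDP2 enzyme at 120 nM final; medium: Tris-HCl pH 7.5 with MgCl2; compound: single concentration, 12.8 µM nominal, with 1% DMSO; incubation: 2 h enzyme incubation at 37 °C; signal: epi absorbance; measure: percent inhibition; benchmarks: high control without enzyme, low control DMSO plus TDP2; repeats: singlicate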
GSTO1 inh = counter-screen for RBBP9 inhibitors: inhibitors of human GSTO1. inhibition, % at 5.96 µM. 300,000 compounds, 1.1% hits. recombinant GSTO1, activity-based probe fluorescence polarization. P78417;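 active = inhibition above the campaign mean inhibition plus 3 SD, cut at about 35% in these data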
Target sequence (P78417 whole entry, looked up): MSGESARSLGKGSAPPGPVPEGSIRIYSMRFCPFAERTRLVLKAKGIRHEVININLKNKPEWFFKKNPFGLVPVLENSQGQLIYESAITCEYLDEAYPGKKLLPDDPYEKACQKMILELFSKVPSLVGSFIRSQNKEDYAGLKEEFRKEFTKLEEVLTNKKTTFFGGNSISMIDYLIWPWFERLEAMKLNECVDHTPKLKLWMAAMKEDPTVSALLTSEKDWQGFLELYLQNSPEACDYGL
Fh CTSL1 inh = blocks F. hepatica cathepsin L1 in PFM18AAP counter-screen; AID 1906; inhibition, % at 5.96 µM; 300,000 compounds, 0.49% hits; recombinant F. hepatica cathepsin L1, Z-Leu-Arg-MCA fluorescence;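 active = inhibition above the mean of all tested compounds plus 3 SD, set per screening campaign, cut at about 17% in these data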
PAD4 inh = inhibitors of human PAD4; AID 485272; recombinant PAD4, RCA probe fluorescence polarization; inhibition, % at 6.36 µM; Q9UM07; 330,000 compounds, 0.41% hits;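 active = percent inhibition above a cutoff equal to the mean of all tested compounds plus 3 SD, cut at about 15% in these data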
GSTO1 inh conf = confirmation of human GSTO1 inhibitors; 2,400 compounds, 54% hits; shares compounds with GSTO1 inh; recombinant GSTO1, probe fluorescence polarization; inhibition, % at 5.96 µM;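 active = inhibition above the primary screen's cutoff, its mean inhibition plus 3 SD, cut at about 35% in these data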;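 note: loss of polarization as inhibitors block binding of rhodamine sulfonate ester activity probe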
Hits are given with their value; 0 = inactive; - = no result given. In the library only some 2.5% were active in any assay of this set; here they are far more common.

SMILES	PRMT1 inh	TDP2 inh	GSTO1 inh	Fh CTSL1 inh	PAD4 inh	others
COC(=O)[C@]12CCCCC=C1N(Cc1ccc(OC)cc1)C(=O)[C@@H]2CC(=O)N1CCCC1	0	0	-	-	-
CC(Oc1ccc(Cl)cc1Cl)C(=O)NC1=NN(c2ccccc2)C(=O)C1 (stereo unspecified)	0	0	39.1	0	0	GSTO1 inh conf=0
O=c1c2ccccc2n(Cc2ccccc2)n1[C@@H](Cc1ccccc1)Cn1cc(C2CCCC2)nn1	0	0	-	-	-
CC(=O)C(Sc1nn(C)c(=S)s1)C(=O)Nc1ccccc1 (stereo unspecified)	24	0	0	0	0
O=C(CSc1ncn[nH]1)Nc1ccc(Cl)c(Cl)c1	0	0	51.7	0	0	GSTO1 inh conf=0
CCOC(=O)[C@@]12CCCC=C1N(CCc1ccc(Cl)cc1)C(=O)[C@H]2CC(=O)NCC1CCCCC1	0	0	-	-	-
CC1=[N+](C)c2c(ccc3cccnc23)C1(C)C	0	38	-	-	-
C=CCOC(=O)c1[nH]c2c(c1C)C(=O)CC(c1ccco1)C2 (stereo unspecified)	-	-	0	0	0
C/C(=N\Nc1cccc2cccnc12)c1ccc[nH]1	0	0	47	0	0	GSTO1 inh conf=0
Oc1ccc(-c2nc(-c3ccc(O)c(O)c3)cs2)cc1	0	0	47.3	0	0	GSTO1 inh conf=0
O=C1NCCN1C(=O)c1ccco1	0	0	0	21	0
O=C(Nc1ccc2nc(-c3ccco3)c(-c3ccco3)nc2c1)N1CCN(c2ccccn2)CC1	48	0	0	0	0
COc1ccccc1Cc1c(-c2ccc(C)cc2)nc2ccc(Cl)cn12	0	0	-	-	-
CCN(CC)c1ccc(NS(=O)(=O)c2ccc3c(c2)oc(=O)n3C)c(C)c1	25	0	70	0	0	GSTO1 inh conf=70
COC(=O)C1CN(CCc2ccccc2)CCS(=O)(=O)N1Cc1ccc(C(F)(F)F)cc1 (stereo unspecified)	0	0	-	-	-
N#C/C(=C\c1c(N2CCC(C(N)=O)CC2)nc2ccccn2c1=O)C(=O)NCc1ccco1	0	0	45.0	0	0	GSTO1 inh conf=0
Cc1nc(-n2nnc3ccccc32)c2c3c(sc2n1)CCCC3	0	0	127	0	0	GSTO1 inh conf=0
Fc1cccc(Cl)c1CSc1nnc2ccccn12	0	0	0	0	0
Cc1cccc(C)c1NC(=O)C1(C)CN(S(C)(=O)=O)CC(=O)N1CCc1c[nH]c2ccccc12 (stereo unspecified)	0	0	-	-	-
CO[C@H]1C=CO[C@@]2(C)Oc3c(C)c(O)c4c(O)c(c(C=NN5CCN(C)CC5)c(O)c4c3C2=O)NC(=O)C(C)=CC=C[C@H](C)[C@H](O)[C@@H](C)[C@@H](O)[C@@H](C)[C@H](OC(C)=O)[C@@H]1C	0	0	77	0	0	GSTO1 inh conf=70
CCOC(=O)c1ccc(N2C(=O)CC(Sc3ncccn3)C2=O)cc1 (stereo unspecified)	21	0	0	0	0
Cc1ccc(N=Cc2ccc[nH]2)c(O)c1	0	0	37.6	0	0	GSTO1 inh conf=0
CC(=O)NC(Cc1ccc2c(c1)OCO2)C(=O)N1CCCC1 (stereo unspecified)	0	0	-	-	-
CC(C)[C@H](NC(=O)C1(c2ccccc2)CCN(C(=O)OC(C)(C)C)CC1)C(=O)O	0	0	0	27	0
COc1ccc(C(=O)OCCCN(C)C2CN(Cc3cn(Cc4ccccc4C(F)(F)F)nn3)S(=O)(=O)C2)cc1OC (stereo unspecified)	0	0	-	-	-
SMILES	PRMT1 inh	TDP2 inh	GSTO1 inh	Fh CTSL1 inh	PAD4 inh	others
Cc1ccc(NNC(=O)Nc2ccc(Cl)cc2)nn1	24.2	0	0	0	0
O=C(/C=C/c1ccco1)NC(=S)Nc1ccccc1	23	0	0	0	0
CCOC(=O)N1CC=C2C(C#N)=C(N)C(C#N)(C#N)[C@H](c3ccsc3)[C@H]2C1	0	0	0	0	0
CN(C)c1ccc(C=c2c3cc(O)ccc3n3c2cc(-c2ccccc2)[n+]3C)cc1	0	0	-	-	-
N#C/C(=C\c1ccc(O)c(O)c1)C(=O)Nc1cccc2ncccc12	0	0	56	0	0	GSTO1 inh conf=0
CN(Cc1ccccc1)CC(O)COc1ccc(CNCc2nccn2C)cc1 (stereo unspecified)	0	0	0	17.7	0
CCCCNC(=O)C[C@H]1C[C@@]2(C(=O)OC)C(=C[C@H](C(C)C)O[C@@H]2C2CC2)N(Cc2cccc3ccccc23)C1=O	0	0	-	-	-
CCOC(=O)CCN(Cc1cccs1)S(=O)(=O)c1ccc(F)cc1	0	0	37.5	0	0
Cc1ccc(-n2nc(C)c3c2OC(N)=C(C#N)C3c2ccc(C)o2)cc1 (stereo unspecified)	0	0	48	0	0	GSTO1 inh conf=0
Cc1ccc(N=Cc2cccc(O)c2O)c(C)c1	0	0	85.0	0	0	GSTO1 inh conf=0
Cn1cccc1C(=O)N1CCN(S(=O)(=O)c2ccc(C(C)(C)C)cc2)CC1	0	0	-	-	-
O=C(CSc1n[nH]c(-c2ccco2)n1)Nc1ccccc1F	0	0	0	0	0
O=C(CCl)Nc1c2c(nn1-c1ccccc1)CSC2	0	0	98	80	0	GSTO1 inh conf=98
CCn1ccnc1CNCc1ccc(OCC(O)CN(C)Cc2ccccc2)cc1 (stereo unspecified)	0	0	0	0	0
COc1ccc(-c2cc(-c3nnc(SCC(=O)Nc4ccccc4-c4ccccc4)n3N)[nH]n2)cc1	0	0	-	-	-
Cc1ccc(C(C(=O)NCC2CCCO2)N(C(=O)c2snc(C(N)=O)c2N)c2ccc(F)cc2)o1 (stereo unspecified)	0	0	0	0	0
O=C(CCl)Nc1cn(-c2ccccc2)nc1-c1ccc(F)cc1	0	0	0	77	0
CO[C@H]1/C=C/O[C@@]2(C)Oc3c(C)c(O)c4c(O)c(c(C=NN5CCN(C)CC5)c(O)c4c3C2=O)NC(=O)/C(C)=C\C=C\[C@H](C)[C@H](O)[C@@H](C)[C@@H](O)[C@@H](C)[C@H](OC(C)=O)[C@@H]1C	0	0	62	0	0	GSTO1 inh conf=55
C=CS(=O)(=O)N(Cc1ccc(F)cc1)C(=C)C(=O)OC	0	0	-	-	-
COc1ccc(/C=N\NC(=O)CN2CCN(Cc3ccccc3)CC2)cc1OCc1ccccc1	0	0	-	-	-
O=C(CN1C(=O)S/C(=C\c2ccccc2Cl)C1=O)NCCCn1ccnc1	24	0	0	0	0
CCOC(=O)c1c2c(n(C)c1C)C(=O)C(=O)c1ccc(Br)cc1-2	0	0	72.0	66.3	0
NC(=S)N/N=C1\CCOc2ccc(Cl)cc21	0	0	0	63.0	0
COCCCNc1nc2c(-c3cccc(C)c3)nnn2c2ccccc12	0	0	0	18	0
CN(C)c1ccc(N2C(=O)CSC2=S)cc1	23.5	0	0	0	0
SMILES	PRMT1 inh	TDP2 inh	GSTO1 inh	Fh CTSL1 inh	PAD4 inh	others
C/C(=C/c1oc2ccc(O)cc2c1[N+](=O)[O-])N(C)C	24	0	51	0	0	GSTO1 inh conf=0
O=[N+]([O-])c1ccc2c(c1)Cc1cc(F)ccc1-2	0	0	-	-	-
O=C(c1cccc(Cl)c1)N1CCN(C2CCCCC2)CC1	0	0	0	25	0
Cc1ccsc1C(=O)Nc1cccc(-n2cnnn2)c1	0	0	0	19.1	0
Cn1c2ccc(F)cc2c2ncn(Cc3ccco3)c(=O)c21	21.9	0	0	0	0
CC(C)(C)N(Cc1cn(Cc2ccccc2)nn1)S(=O)(=O)c1ccc(F)cc1Br	0	0	-	-	-
CC(C)(C)c1ccc(-c2nnc(SCc3ccccc3)n2Cc2ccco2)cc1	0	0	-	-	-
Cc1ccc(OCCOCCN2CCCCC2)c([N+](=O)[O-])c1	0	0	0	0	0

Source: PubChem BioAssay
